Source: ChEMBL document CHEMBL1671650, “In vitro activity and preclinical profile of TMC435350, a potent hepatitis C virus protease inhibitor” (Antimicrob Agents Chemother, 2009)
Activity calls are given as the source filed them.

Experiments:
[1] = Cytotoxicity against human MRC5 cells after 3 to 4 days by resazurin proliferation assay; assay type: cell-based
Procedure, shortened: (§1)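 Human cell lines in DMEM with 10% heat-inactivated FBS and 2 mM L-glutamine (replicon cells plus 0.75 mg/ml G418 in maintenance). Exposed to compound for 3 to 4 days; resazurin fluorescence read-out. CC50 from inhibition curves.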

Hepatitis C virus [2] = assay: Antiviral activity against Hepatitis C virus 1b isolate con1 infected in human HuH7 cells assessed as viral RNA level after 72 hrs by quantitative reverse transcriptase PCR; assay type: functional, organism-based, Hepacivirus hominis; conditions: Con1, Huh-7, 72 h
Procedure, shortened: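 Replicon cells (Huh7-Luc at 3,000/well; con1b S2204I or 1a H77 P1496L/S2204I at 6,000/well) exposed to a dilution range for 72 h in 0.5% DMSO without G418. Lysates reverse transcribed 30 min at 42°C with an HCV 5′UTR primer and an RPL13A control. Inhibition from threshold-cycle difference versus mock; EC50 taken from the dose-response curve.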

[3] = AUC (0 to 24 hrs) in Sprague-Dawley rat at 4 mg/kg, iv; assay type: ADME, organism-based; set-up: time < 24 hr, dose 4 mg/kg, route intravenous; conditions: plasma
Procedure, shortened: (§2)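 Male specific-pathogen-free Sprague-Dawley rats (200-300 g), n = 3; single slow tail-vein bolus of 20% 2-hydroxypropyl-β-cyclodextrin formulation (pH 8.0) at 2 ml/kg. Plasma sampled from orbital plexus at 7 min, 20 min, 1, 3, 8, 24 and 31 h; LC-MS/MS (LLOQ 1 ng/ml); noncompartmental analysis of individual plasma profiles.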

[4] = Ratio of AUC (0 to 31 hrs) in Sprague-Dawley rat adrenal gland to AUC (0 to 31 hrs) in Sprague-Dawley rat plasma at 40 mg/kg, po administered as single dose; assay type: ADME, organism-based; set-up: dose 40 mg/kg, route oral
Procedure, shortened: (§3)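 Male specific-pathogen-free Sprague-Dawley rats (200–300 g), three per group, single gastric intubation at 2 ml/kg of a vitamin E TPGS–PEG 400 solution; food and water ad libitum. Plasma sampled 30 min to 31 h; tissues dissected from oral groups. LC-MS/MS (LLOQ 1 ng/ml plasma, 5 ng/g tissue); noncompartmental analysis; ratios from mean of three rats.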

[5] = system: Bovine viral diarrhea virus 1; assay: Antiviral activity against Bovine viral diarrhea virus 1 NADL infected in […] cells inhibition of virus-induced cytopathic effect at 10 to 100 uM; assay type: functional, organism-based
Procedure, shortened: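 Cytopathic effect inhibition assay: BVDV-NADL in MDCK cells; WNV-NY99/1 in Vero cells. Highest concentration tested 10 to 100 μM.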

Hepatitis C virus [6] = assay: Antiviral activity against Hepatitis C virus in presence of 1 mg/ml alpha-1 acid glycoprotein
[7] = Cytotoxicity against staphylococcal enterotoxin B-stimulated human PBMC cells; assay type: cell-based
[8] = Ratio of AUC (0 to 31 hrs) in Sprague-Dawley rat thymus to AUC (0 to 31 hrs) in Sprague-Dawley rat plasma at 40 mg/kg, po administered as single dose; assay type: ADME, organism-based; set-up: dose 40 mg/kg, route oral; procedure, shortened: as §3
[9] = AUC (0 to infinity) in Sprague-Dawley rat at 4 mg/kg, iv; assay type: ADME, organism-based; set-up: time infinity, dose 4 mg/kg, route intravenous; conditions: plasma; procedure, shortened: as §2
PBMC = assay: Cytostatic activity against human PBMC cells assessed as incorporation of [3H]thymidine; assay type: ADME, cell-based; conditions: read-out: CS50 (the source's name)
Hepatitis B virus = assay: Antiviral activity against Hepatitis B virus infected in human HepG2.2.15 cells at 10 to 100 uM by quantitative PCR; assay type: functional, organism-based; conditions: HepG2 2.2.15
Procedure, shortened: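 HBV replication in HepG2.2.15 cells, measured by quantitative PCR. Highest concentration tested 10 to 100 μM.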

Hepatitis C virus [10] = assay: microbe, parasite or virus in culture
[11] = Half life (8 to 24 hrs) in Sprague-Dawley rat plasma at 40 mg/kg, po; assay type: ADME, organism-based; set-up: dose 40 mg/kg, route oral
Procedure, shortened: (§4)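 Male SPF Sprague-Dawley rats (200–300 g), three per group. Oral gavage at 40 mg/kg (2 ml/kg) in TPGS–PEG400 solution. Plasma sampled 0.5–31 h, measured by LC-MS/MS (LLOQ 1 ng/ml). Noncompartmental analysis.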

[12] = Inhibition of HCV 1a H77 NS3/4A protease using RetS1 as a substrate by fluorescence resonance energy transfer cleavage assay
[13] = Apparent volume of distribution at steady-state in Sprague-Dawley rat at 4 mg/kg, iv; assay type: ADME, organism-based; set-up: dose 4 mg/kg, route intravenous; conditions: in vivo
Procedure, shortened: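 Male SPF Sprague-Dawley rats (200–300 g), n=3. Single slow i.v. tail-vein bolus at 4 mg/kg (2 ml/kg) in 20% hydroxypropyl-β-cyclodextrin, pH 8.0. Plasma sampled 7 min to 31 h, measured by LC-MS/MS (LLOQ 1 ng/ml). Noncompartmental analysis.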

[14] = Ratio of AUC (0 to 31 hrs) in Sprague-Dawley rat large intestine to AUC (0 to 31 hrs) in Sprague-Dawley rat plasma at 40 mg/kg, po administered as single dose; assay type: ADME, organism-based; set-up: dose 40 mg/kg, route oral; conditions: read-out: Ratio AUC; procedure, shortened: as §3
[15] = Cytotoxicity against human MT4 cells after 3 to 4 days by resazurin proliferation assay; assay type: cell-based; procedure, shortened: as §1
[16] = system: Respiratory syncytial virus; assay: Antiviral activity against Respiratory syncytial virus infected in human HeLa cells at 10 to 100 uM; assay type: functional, organism-based
Procedure, shortened: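 RSV (LO strain) in HeLa/M cells, tetrazolium-based colorimetric read-out. Highest concentration tested 10 to 100 μM.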

[17] = Ratio of AUC (0 to 31 hrs) in Sprague-Dawley rat small intestine to AUC (0 to 31 hrs) in Sprague-Dawley rat plasma at 40 mg/kg, po administered as single dose; assay type: ADME, organism-based; set-up: dose 40 mg/kg, route oral; conditions: read-out: Ratio AUC; procedure, shortened: as §3
Hepatitis C virus [18] = assay: microbe, parasite or virus in culture; remark: listed apart in the source
[19] = Ratio of AUC (0 to 31 hrs) in Sprague-Dawley rat spleen to AUC (0 to 31 hrs) in Sprague-Dawley rat plasma at 40 mg/kg, po administered as single dose; assay type: ADME, organism-based; set-up: dose 40 mg/kg, route oral; procedure, shortened: as §3
Cathepsin S = Cathepsin S (Homo sapiens, UniProt P25774); assay: Inhibition of human cathepsin S in human JY cells assessed as p10 accumulation by fluorescence-based assay; assay type: cell-based
Sequence of Cathepsin S (P25774 whole entry, the tested form may be a part): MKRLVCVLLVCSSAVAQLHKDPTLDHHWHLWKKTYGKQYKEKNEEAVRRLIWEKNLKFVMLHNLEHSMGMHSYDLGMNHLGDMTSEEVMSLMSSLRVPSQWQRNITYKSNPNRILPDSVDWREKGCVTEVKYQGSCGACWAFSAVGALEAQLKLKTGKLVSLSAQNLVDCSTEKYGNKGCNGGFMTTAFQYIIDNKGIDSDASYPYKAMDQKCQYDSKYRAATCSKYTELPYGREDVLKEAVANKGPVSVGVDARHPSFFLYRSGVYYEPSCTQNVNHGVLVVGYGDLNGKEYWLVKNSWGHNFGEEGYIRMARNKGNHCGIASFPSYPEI
Procedure, shortened: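 Cellular cathepsin S assay in the human JY B-cell line, read as invariant chain degradation (p10 fragment accumulation). Top concentration 10 μM.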

HepG2 = assay: Cytotoxicity against human HepG2 cells upto 42 uM after 3 to 4 days by resazurin proliferation assay; assay type: cell-based; procedure, shortened: as §1
[20] = Cytotoxicity against human HuH7 cells infected with Hepatitis C virus subtype 1b after 3 to 4 days by resazurin proliferation assay; assay type: cell-based, Huh-7; procedure, shortened: as §1
[21] = AUC (0 to 24 hrs) in Sprague-Dawley rat at 40 mg/kg, po; assay type: ADME, organism-based; set-up: time < 24 hr, dose 40 mg/kg, route oral; conditions: plasma
Procedure, shortened: (§5)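 Male specific-pathogen-free Sprague-Dawley rats (200-300 g), three per group; single gastric intubation of vitamin E TPGS-polyethylene glycol 400 solution at 2 ml/kg. Plasma taken from orbital plexus at 0.5, 1, 2, 4, 8, 24 and 31 h; LC-MS/MS (LLOQ 1 ng/ml); noncompartmental analysis; rats fed and watered ad libitum.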

[22] = Cytotoxicity against human HEK293T cells upto 42 uM after 3 to 4 days by resazurin proliferation assay; assay type: cell-based; conditions: hek-293t; procedure, shortened: as §1
[23] = Tmax in Sprague-Dawley rat plasma at 40 mg/kg, po upto 31 hrs; assay type: ADME, organism-based; set-up: dose 40 mg/kg, route oral; procedure, shortened: as §4
[24] = Cytotoxicity against human HuH7 cells upto 42 uM after 3 to 4 days by resazurin proliferation assay; assay type: cell-based; conditions: huh-7; procedure, shortened: as §1
[25] = AUC (0 to infinity) in Sprague-Dawley rat at 40 mg/kg, po; assay type: ADME, organism-based; set-up: dose 40 mg/kg, route oral; conditions: plasma, read-out: AUBC; procedure, shortened: as §5

COc1ccc2c(O[C@@H]3C[C@H]4C(=O)N[C@]5(C(=O)NS(=O)(=O)C6CC6)C[C@H]5/C=C\CCCCN(C)C(=O)[C@@H]4C3)cc(-c3nc(C(C)C)cs3)nc2c1C [SIMEPREVIR]
CC50 [1]: 16 µM | EC50 (Hepatitis C virus [2]): 0.0252 µM | EC90 (Hepatitis C virus [2]): 0.118 µM | AUC(0-t) at 24 h [3]: 1740 ng·h/mL | Kp [4]: 0.5 | Activity [5]: inactive | EC50 (Hepatitis C virus [6]): 0.0114 µM | CC50 [7]: 33 µM | Kp [8]: 0.5 | AUC(0-inf) [9]: 1750 ng·h/mL | GI50 (PBMC): 10 µM | Activity (Hepatitis B virus): inactive | EC50 ratio (Hepatitis C virus [10]): 1.4 | half-life [11]: 2.6 h | Ki [12]: 0.0005 µM | Vd [13]: 5.3 L/kg | Kp [14]: 29 | CC50 [15]: 16 µM | Activity [16]: inactive | Kp [17]: 128 | EC50 ratio (Hepatitis C virus [18]): 1.7 | Kp [19]: 0.3 | IC50 (Cathepsin S): 0.8 µM | Activity (HepG2): Non-toxic | CC50 [20]: 47 µM | AUC(0-t) at 24 h [21]: 7740 ng·h/mL | Activity [22]: Non-toxic | Tmax [23]: 2 h | Activity [24]: Non-toxic | AUC [25]: 7750 ng·h/mL
